ChEMBL document CHEMBL1125740, “Heterocyclic quinones. 17. A new in vivo active antineoplastic drug: 6,7-bis(1-aziridinyl)-4-[[3-(N,N-dimethylamino)propyl]amino]-5,8- quinazolinedione” (J Med Chem, 1991)
Several values for one entry are separate records, joined by “and”; a condition that tells them apart may be missing. Equal values may be shown once.

Experiments:
[1] = tested on: M5076; test: Compound was evaluated in vivo for antitumor activity against M5076 after injecting the compound intravenously for toxicity related death.; assay type: functional, Mus musculus
[2] = tested on: P388; test: Compound was evaluated in vivo for antitumor activity after intraperitoneal administration against P388 (1313) for % increase in life span at an optimal dose of 0.4 mg/kg/injection; assay type: functional; settings: Mus musculus, P388, ip
[3] = tested on: P388; test: Compound was evaluated in vivo for antitumor activity after intraperitoneal administration against P388/L-PAM(14) for total dose at an optimal dose of 0.25 mg/kg/injection at 1,4,7,11 day schedule.; assay type: functional, Mus musculus
[4] = tested on: L1210; test: Compound was evaluated in vivo for antitumor activity after intraperitoneal administration against L1210(935) for total dose at an optimal dose of 0.125 mg/kg/injection at 1,4,7,11day schedule.; assay type: functional, Mus musculus
Procedure, shortened: (§1)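 L1210 leukemia, maintained in DBA/2 mice, was given ip as 10⁵ cells on day 0 to F1 hybrid or strain-of-origin mice over 18 g, in groups of 8. Dosing was ip from day 1, and mortality was checked daily. Median day of death counts dying mice only. %ILS = 100×(treated − control median day of death)/control median. Tumor-free survivors were counted on day 60. Weight change is g/mouse at nadir.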

[5] = tested on: P388; test: Compound was evaluated in vivo for antitumor activity after intraperitoneal administration against P388 (1313) for median day of death at an optimal dose of 0.4 mg/kg/injection; assay type: functional, Mus musculus
[6] = tested on: P388; test: Compound was evaluated in vivo for antitumor activity after intraperitoneal administration against P388/L-PAM(14) for % increase in life span at an optimal dose of 0.5 mg/kg/injection at one day schedule.; assay type: functional; settings: Mus musculus, P388, ip, 24 h
[7] = tested on: P388; test: Compound was evaluated in vivo for antitumor activity after intraperitoneal administration against P388/L-PAM(14) for tumor free survivors at an optimal dose of 0.1 mg/kg/injection at 1,2,3,4 day schedule.; assay type: functional, Mus musculus
[8] = tested on: P388; test: Compound was evaluated in vivo for antitumor activity after intraperitoneal administration against P388 (1313) for % increase in life span at an optimal dose of 1 mg/kg/injection; assay type: functional; settings: Mus musculus, P388, ip
[9] = tested on: P388; test: Compound was evaluated in vivo for antitumor activity after intraperitoneal administration against P388 (1313) for median day of death at an optimal dose of 0.2 mg/kg/injection; assay type: functional, Mus musculus
[10] = tested on: B16; test: Compound was evaluated in vivo for antitumor activity against B16 melanoma after injecting the compound intravenously for median tumor burden; assay type: functional, Mus musculus
Procedure, shortened: (§2)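 30-60 mg tumor fragments implanted sc by trocar on day 0 into C57Bl/6-derived hosts (B16) or C3H/He-derived hosts (16/C). Drug given iv on days 6, 9 and 13 (B16) or 6, 9 and 12 (16/C), 10 mice per group. Tumors measured by caliper. T/C % taken from median tumor burden of treated vs control groups on day 15 (B16) or day 14 (16/C). Body weight change per mouse recorded at nadir.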

[11] = tested on: P388; test: Compound was evaluated in vivo for antitumor activity after intraperitoneal administration against P388 (1303) for tumor free survivors at an optimal dose of 0.75 mg/kg/injection on day 60; assay type: functional, Mus musculus
[12] = Compound was evaluated in vivo for antitumor activity against mammary adenocarcinoma 16/C after injecting the compound intravenously for median; assay type: functional, Mus musculus
[13] = Compound was evaluated in vivo for antitumor activity against Lewis Lung cercinoma after injecting the compound intravenously for toxicity related death.; assay type: functional, Mus musculus
Procedure, shortened: (§3)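 Lewis lung carcinoma: 10^6 cells implanted im into C57Bl/6-derived hosts. Drug given iv on days 5, 9 and 13, 10 mice per group. Median tumor burden and weight nadir recorded. Survivors were killed on day 19, and their lungs were fixed in Fekete solution so that macroscopic metastases could be counted.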

[14] = tested on: P388; test: Compound was evaluated in vivo for antitumor activity after intraperitoneal administration against P388/L-PAM(12) for change in body weight at an optimal dose of 0.75 mg/kg/injection; assay type: functional, Mus musculus
[15] = tested on: P388; test: Compound was evaluated in vivo for antitumor activity after intraperitoneal administration against P388/L-PAM(14) for total dose at an optimal dose of 0.5 mg/kg/injection at one day schedule.; assay type: functional, Mus musculus
[16] = tested on: L1210; test: Compound was evaluated in vivo for antitumor activity after intraperitoneal administration against L1210(935) for tumor free survivors at an optimal dose of 1 mg/kg/injection at 1 day schedule.; assay type: functional, Mus musculus; procedure, shortened: as §1
[17] = Compound was evaluated in vivo for antitumor activity against Glasgow osteogenic sarcoma after injecting the compound intravenously for median tumor burden; assay type: functional, Mus musculus
Procedure, shortened: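 Glasgow osteogenic sarcoma in C57Bl/6-derived hosts: 30-60 mg fragments implanted sc by trocar on day 0. Drug given iv on days 3, 6 and 9, 7 mice per group. Tumors measured by caliper. Median tumor burden recorded on day 10. Body weight change per mouse recorded at nadir. Toxicity-related deaths counted.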

[18] = tested on: P388; test: Compound was evaluated in vivo for antitumor activity after intraperitoneal administration against P388/L-PAM(14) for total dose at an optimal dose of 1 mg/kg/injection; assay type: functional, Mus musculus
[19] = Compound was evaluated in vivo for antitumor activity against Lewis Lung cercinoma after injecting the compound intravenously for change in body weight.; assay type: functional, Mus musculus; procedure, shortened: as §3
[20] = tested on: B16; test: Compound was evaluated in vivo for antitumor activity against B16 melanoma 2 after injecting the compound intravenously for total dose.; assay type: functional, Mus musculus
[21] = tested on: L1210; test: Compound was evaluated in vivo for antitumor activity after intraperitoneal administration against L1210(935)for change in body weight at an optimal dose of 0.5 mg/kg/injection at 1,4,7,11day schedule.; assay type: functional, Mus musculus; procedure, shortened: as §1
[22] = tested on: P388; test: Compound was evaluated in vivo for antitumor activity after intraperitoneal administration against P388 (1313) for tumor free survivors at an optimal dose of 0.2 mg/kg/injection; assay type: functional, Mus musculus
[23] = tested on: L1210; test: Compound was evaluated in vivo for antitumor activity after intraperitoneal administration against L1210(935) for tumor free survivors at an optimal dose of 0.2 mg/kg/injection at 1-4 day schedule.; assay type: functional, Mus musculus; procedure, shortened: as §1
[24] = tested on: L1210; test: Compound was evaluated in vivo for antitumor activity after intraperitoneal administration against L1210(935)for change in body weight at an optimal dose of 0.1 mg/kg/injection at 1-4 day schedule.; assay type: functional, Mus musculus; procedure, shortened: as §1
[25] = Compound was evaluated in vivo for antitumor activity against mammary adenocarcinoma 16/C after injecting the compound intravenously for median tumor burden; assay type: functional, Mus musculus; procedure, shortened: as §2
[26] = tested on: L1210; test: Compound was evaluated in vivo for antitumor activity after intraperitoneal administration against L1210(935) for median day of death at an optimal dose of 0.4 mg/kg/injection at 1-4 day schedule.; assay type: functional, Mus musculus; procedure, shortened: as §1
[27] = tested on: L1210; test: Compound was evaluated in vivo for antitumor activity after intraperitoneal administration against L1210(935)for change in body weight at an optimal dose of 1 mg/kg/injection at 1 day schedule.; assay type: functional, Mus musculus; procedure, shortened: as §1
[28] = tested on: L1210; test: Inhibitory activity against L1210 cell growth; assay type: functional, cell-based; settings: Mus musculus
Procedure, shortened: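 L1210 cells were grown in RPMI 1640 with 2 mM glutamine and 20% heat-inactivated horse serum at 37 °C under 5% CO2. Drug was added in DMSO (0.5% final) to exponential cells seeded at 0.8×10^5 cells/mL. Coulter counts were done in triplicate at 48 h. IC50 was taken from a regression of probit % growth inhibition against log dose, from one experiment.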

[29] = tested on: L1210; test: Compound was evaluated in vivo for antitumor activity after intraperitoneal administration against L1210(935) for mortality range at an optimal dose of 0.2 mg/kg/injection at 1-4 day schedule.; assay type: functional, Mus musculus; procedure, shortened: as §1
[30] = tested on: P388; test: Compound was evaluated in vivo for antitumor activity after intraperitoneal administration against P388/L-PAM(14) for mortality range at an optimal dose of 0.2 mg/kg/injection at 1,2,3,4 day schedule.; assay type: functional, Mus musculus

## CN(C)CCCNc1ncnc2c1C(=O)C(N1CC1)=C(N1CC1)C2=O
[1]
  Toxicity: 0
[2]
  ILS at 0.4 mg/kg: 91%
[3]
  Total dose: 1 mg/kg
[4]
  Total dose: 0.5 mg/kg
[5]
  Median day of death: 23
[6]
  ILS at 0.5 mg/kg: 28%
[7]
  Survivors: 0
[8]
  ILS at 1 mg/kg: 70%
[9]
  Median day of death: 19.5
[10]
  Tumor burden: 2002 mg and 3807 mg
[11]
  Survivors: 0
[12]
  Tumor burden: 895 mg
[13]
  Toxicity: 0
[14]
  Change in body weight: -1 g mouse-1
[15]
  Total dose: 0.5 mg/kg
[16]
  Survivors: 0
[17]
  Tumor burden: 40 mg
[18]
  Total dose: 1 mg/kg
[19]
  Change in body weight: 0.6 g mouse-1 and 1.1 g mouse-1
[20]
  Total dose: 1.8 mg/kg
[21]
  Change in body weight: 1.1 g mouse-1
[22]
  Survivors: 0
[23]
  Survivors: 1
[24]
  Change in body weight: 0.4 g mouse-1
[25]
  Tumor burden: 1265 mg
[26]
  Median day of death: 14
[27]
  Change in body weight: 0.6 g mouse-1
[28]
  IC50: 0.00102 µg/mL and 2.7 nM
[29]
  Mortality: 14 days
[30]
  Mortality: 20 days
